From PubChem BioAssay AID821 (SRMLSC, 2007) come the findings set out here.

For the assay, the system named is LL 47 lung fibroblast viability, ATP luminescence. Briefly: inhibition of LL 47 lung fibroblast growth, concentration-response curve, selectivity screen for endothelial cell growth inhibitor project, cellular system, ATP luminescence readout (AID 821).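 Note: cells exposed to compound for 72 h at 37 °C.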 The essentials:
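Assay system: LL 47 human lung fibroblast cells | Amount: 1,150 cells/well | Schedule: 72 h exposure, 37 °C | Measured by: CellTiter-Glo luminescence | Measure: Percent viability relative to untreated wells, EC50 via 4-parameter fit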

Where only a bound is given, the exact number is not on record here.

One may read the EC50 as the concentration that produces a half-maximal response. `CN1CCN(CCCN2c3ccccc3Sc3ccc(C(F)(F)F)cc32)CC1`: the EC50 is 17.9 µM. With `COCc1cc(=O)[nH]c(Nc2nc(C)c3ccccc3n2)n1` the figure was 20.3 µM; with `O=C(c1ccc(F)cc1)C(CN1CCOCC1)c1ccccc1` (stereo not drawn), 6.42 µM. Turning to `COc1cc(/C=C(/C(=O)c2cccs2)c2nc3ccccc3[nH]2)cc(OC)c1O`, the 50% effective concentration (EC50) is 8.69 µM. Next, `Cc1ccc(-c2nn3c(C)nnc3s2)cc1NC(=O)c1ccc(-c2cccc(Cl)c2)o1`: 13.1 µM; `N#Cc1cc2sc3nnc(-c4ccncc4)n3c2cc1C#N`: 15.6 µM; `N#CC(c1ccccc1)c1ccc2c(C(F)(F)F)cc(C(F)(F)F)nc2n1` (stereo not drawn): 18 µM. Next, `CCC(C)(C)n1nnnc1C(c1cc2cc(C)cc(C)c2[nH]c1=O)N1CCN(Cc2ccc3c(c2)OCO3)CC1` (stereo not drawn): 9.88 µM. Next, `O=c1cc(-c2ccccc2)[nH]n1-c1nc2ccccc2[nH]1`: 5.6 µM; `N=c1c2c(-c3ccccc3)c(-c3ccccc3)n(Cc3ccco3)c2ncn1Cc1ccco1`: 7.06 µM; `CC(C)=CCC/C(C)=C/CCC(C)NCCN1CCNCC1` (stereo not drawn): 10.4 µM. Consider `O=C1CSC(=S)N1Cc1cccnc1`, for which the EC50 was 9.72 µM.

Take `Fc1ccc2c(Cl)c(-c3nnc(-c4cccs4)o3)sc2c1`: the EC50 is 11.4 µM. Consider `CCC(=O)N1c2ccc(S(=O)(=O)CCC(=O)N3CCn4c3nc3ccccc34)cc2CC1C` (stereo not drawn), for which the EC50 is 9.63 µM. With `Cc1ccccc1CS(=O)(=O)c1nnc([C@H](Cc2ccccc2)NC(=O)OC(C)(C)C)o1` the figure was 13.1 µM; with `O=C(Oc1cccc2cccnc12)c1ccc2c(c1)OCCO2`, 6.78 µM.

For `CCOC(=O)c1ccccc1Nc1cn(C(C)=O)c2ccccc12`, the EC50 is 14.5 µM. As for `CCC(C)(C)NC(=O)C(c1ccc(C)o1)N(Cc1cccs1)C(=O)Cn1nnc2ccccc21` (stereo not drawn), the EC50 is 13.9 µM. As for `Cc1sc2nc(SCC(=O)C(C)(C)C)n(Cc3ccco3)c(=O)c2c1C`, the EC50 was 16.9 µM. With `COCCCn1[nH]c2c3c(ccc2c1=O)C(=O)c1ccccc1C3=O` the figure was 17 µM. Next, `CSc1nncc(=O)[nH]1`: 13.1 µM; `O=C(Cc1sc(-c2ccccc2Cl)nc1-c1ccccc1)Nc1ccc(F)cc1`: 19.4 µM. Next, `COc1ccc(C(=O)C(CN2CCOCC2)c2ccccc2)cc1F` (stereo not drawn): 5.53 µM; `CN(C)C(=O)CSc1cccc2cccnc12`: 13.7 µM; `COC(=O)c1ccc2c(=O)n(Cc3ccco3)c(SCC(=O)Nc3ccc(C)c(Cl)c3)nc2c1`: 4.07 µM. On to `CCc1ccc2c(c1)/C(=C/C(=O)c1cccs1)C(=O)N2`, for which the EC50 is 3.48 µM. Consider `Cc1ccccc1-c1nc(CN2CCC(C(=O)NCCCN3CC(C)CC(C)C3)CC2)c(C)o1` (stereo not drawn), for which the EC50 was 10.6 µM. Next, `Cc1nc(NC(=O)CSc2nc3cccnc3n2C2CCCCC2)sc1C`: 8.49 µM; `Cn1cc(/C=N/n2cnc3scc(-c4ccccc4)c3c2=O)c2ccccc21`: 12.9 µM; `CCc1ccc(-c2nc(CN3CCC(C(=O)N4CCN(c5ccccc5)CC4)CC3)c(C)o2)cc1`: 18.7 µM. Regarding `O=S(=O)(c1ccc2c(c1)nc(COc1ccc(Cl)cc1)n2CC1CCCO1)N1CCOCC1` (stereo not drawn), the EC50 was 8.4 µM. Next, `COc1ccc(S(=O)(=O)N2N=C(C)Oc3ccccc3C2=O)cc1`: 19.5 µM; `Cc1cc(NC(=O)c2cc(-c3ccncc3)nc3c(C)cccc23)no1`: 9.48 µM.

Consider `CCOC(=O)c1cnc(-n2nc(C)cc2C)nc1NCCc1ccccc1`, for which the EC50 is 14.2 µM. In the case of `Cc1cccc(NC(=O)Nc2cccc(Oc3c(F)c(F)c(F)c(F)c3F)c2)c1`, the EC50 was 17.5 µM. As for `COc1ccccc1-c1nnc2n1N=C(c1ccc(O)c(O)c1)CS2`, the EC50 is 2.68 µM. With `C#CCn1c(=NC(=O)c2ccc(Br)s2)sc2cccc(OC)c21` the figure was 20.1 µM; with `CCN(CCNC(=O)C1CCN(Cc2nc(-c3ccc(Cl)cc3)oc2C)CC1)c1ccccc1`, 17.8 µM; with `CCOc1ccccc1-n1c(CN2CCN(C(=O)c3ccco3)CC2)nc2ccccc2c1=O`, 5.7 µM. With `Cn1c(=NC(=O)CCl)sc2ccccc21` the figure was < 0.039 µM; with `COc1ccc2oc(=O)c(-c3nnc(NCc4ccco4)s3)cc2c1`, 8 µM.

Regarding `CCCCN(C)S(=O)(=O)c1ccc(C(=O)Nc2nnc(-c3cccs3)o2)cc1`, the EC50 is 11.5 µM. Turning to `O=c1[nH]c2cc3c(cc2cc1C(c1nnnn1Cc1ccccc1)N1CCCCCC1)OCCO3` (stereo not drawn), the EC50 is 19.1 µM.

Take `Oc1ccccc1/C=N/Nc1nccnc1Cl`: the EC50 was 2.08 µM. Next, `Cc1ccc(C2Oc3ccccc3C3=C2C(c2cccs2)n2ncnc2N3)cc1` (stereo not drawn): 19.1 µM; `O=C(C#Cc1cccc([N+](=O)[O-])c1)c1ccccc1`: 18.5 µM. In the case of `Cc1oc(-c2ccc(Cl)cc2)nc1CN1CCC(C(=O)N2CCN(Cc3ccccc3)CC2)CC1`, the concentration giving a half-maximal response (EC50) is 17.5 µM. As to `COc1ccc(Nc2nc(N3CCCC3)nc3ccccc23)c(OC)c1`, the EC50 is 14.4 µM. `O=C(Nc1ccc(-c2nc3c(ccc4ccccc43)o2)cc1)c1ccco1`: the EC50 is 10.9 µM. Next, `COc1ccc(N2C(=O)CC(Sc3nnc(-c4ccccc4)o3)C2=O)cc1` (stereo not drawn): 13.2 µM; `CCOC(=O)c1cnc(-n2nc(C)cc2C)nc1Nc1ccc(N(C)C)cc1`: 14.6 µM.

Consider `O=[N+]([O-])c1ccc(Sc2cccc3cccnc23)c([N+](=O)[O-])c1`, for which the EC50 was 5.03 µM.

Take `O=C(Nc1nnc(-c2ccccc2SCc2ccccc2F)s1)Nc1ccccc1F`: the EC50 was 16.2 µM. Regarding `CCCCS(=O)(=O)/C=C\C=C/S(=O)(=O)CCCC`, the EC50 is 0.936 µM.

As for `Oc1c(CN2CCN(c3ccccn3)CC2)cc(Cl)c2cccnc12`, the EC50 was 5.46 µM. Take `COC(=O)CS(=O)(=O)c1nnc([C@H](Cc2ccccc2)NC(=O)OC(C)(C)C)o1`: the EC50 is 7.97 µM. `COC(=O)Nc1ccc(S(=O)(=O)N2c3ccccc3CCC2C)cc1` (stereo not drawn): the EC50 was 12.5 µM. With `Cc1ccc(S(=O)(=O)N2CCCN(S(=O)(=O)c3ccc(C(F)(F)F)cc3)CC2)cc1` the figure was 16.1 µM; with `OCc1ccc(O)c2ncccc12`, 9.4 µM. With `CCOc1cc(N2CCOCC2)c(OCC)cc1NC(=O)COc1cccc2cccnc12` the figure was 6.41 µM; with `Oc1c(C(Nc2ccccn2)c2ccccn2)ccc2cccnc12` (stereo not drawn), 5.55 µM. On to `Oc1c(I)cc(Cl)c2cccnc12`, for which the EC50 was 11.4 µM. Next, `N=c1c2c(ncn1CCN1CCOCC1)Oc1ccc3ccccc3c1C2c1ccccc1` (stereo not drawn): 17.5 µM; `Cc1nc(S(=O)(=O)N(C)c2ccccc2)c(C#N)c(C)c1Cl`: 18.7 µM. With `COc1ccc(OC)c(CCNC(=O)Cn2sc3nc(C)cc(C)c3c2=O)c1` the figure was 11.7 µM; with `COc1ccc(S(=O)(=O)Nc2ccc(O)c3ccccc23)cc1`, 13.1 µM; with `Cc1cc(C)n(S(=O)(=O)/C=C/c2ccccc2)n1`, 9.12 µM. Next, `CC1=CC(C)(C)Nc2ccc(OC(=O)c3cccnc3)cc21`: 7.47 µM.
